In EPA's CvTdb concentration-time database:

What was measured:
[1] = system: Rat; test: concentration in plasma after dosing; conditions: dosed: Wyeth-14643, 2.0 mg/kg, oral, Male, Sprague-Dawley
[2] = system: Rat; test: concentration in liver after dosing; conditions: 10 min; dosed: Bis 2-Chloroethoxy Methane; 20 mg/kg; iv; Female; F344
[3] = system: Rat; test: concentration in heart after dosing; conditions: 10 min; dosed: Bis 2-Chloroethoxy Methane; 20 mg/kg; iv; Male; F344
[4] = system: Rat; test: concentration in thymus after dosing; conditions: 40 min; dosed: Bis 2-Chloroethoxy Methane; 20 mg/kg; iv; Female; F344
[5] = system: Rat; test: concentration in heart after dosing; conditions: 2 h; dosed: Bis 2-Chloroethoxy Methane; 20 mg/kg; iv; Male; F344
[6] = system: Rat; test: concentration in thymus after dosing; conditions: 1 h; dosed: Bis 2-Chloroethoxy Methane; 20 mg/kg; iv; Female; F344
[7] = system: Rat; test: concentration in plasma after dosing; conditions: dosed: Fluorotelomer alcohol 8+2, 40 mg/kg, iv, Male, F344
[8] = system: Rat; test: concentration in plasma after dosing; conditions: dosed: Fluorotelomer alcohol 8+2, 40 mg/kg, iv, Male, F344; remark: listed apart in the source
[9] = system: Rat; test: concentration in kidney after dosing; conditions: 3 h; dosed: Fluorotelomer alcohol 8+2; 24 mg/kg; oral; Male; Harlan Sprague Dawley
[10] = system: Rat; test: concentration in plasma after dosing; conditions: 40 min; dosed: Di-n-butyl phthalate; 50 mg/kg; oral; Male; Sprague-Dawley
[11] = system: Rat; test: concentration in plasma after dosing; conditions: 20 min; dosed: Di-n-butyl phthalate; 50 mg/kg; oral; Male; Sprague-Dawley
[12] = system: Rat; test: concentration in plasma after dosing; conditions: 5 min; dosed: Di-n-butyl phthalate; 20 mg/kg; iv; Male; Sprague-Dawley
[13] = system: Rat; test: concentration in plasma after dosing; conditions: 0.5 h; dosed: Di-n-butyl phthalate; 50 mg/kg; oral; Male; Sprague-Dawley
[14] = system: Rat; test: concentration in plasma after dosing; conditions: dosed: Perfluorodecanoic acid, 2 mg/kg, oral, Male, Harlan Sprague Dawley
[15] = system: Rat; test: concentration in plasma after dosing; conditions: dosed: Perfluorodecanoic acid, 2 mg/kg, iv, Male, F344
[16] = system: Rat; test: concentration in kidney after dosing; conditions: 3360 h; dosed: Perfluorodecanoic acid; 10 mg/kg; oral; Female; Harlan Sprague Dawley
[17] = system: Rat; test: concentration in plasma after dosing; conditions: 1.5 h; dosed: Primidone; 30 mg/kg; oral; Male; F344
[18] = system: Rat; test: concentration in plasma after dosing; conditions: 6 h; dosed: Primidone; 30 mg/kg; oral; Male; F344
[19] = system: Rat; test: concentration in plasma after dosing; conditions: 22 h; dosed: Primidone; 80 mg/kg; oral; Female; F344
[20] = system: Rat; test: concentration in plasma after dosing; conditions: 3 h; dosed: Primidone; 80 mg/kg; oral; Female; F344
[21] = system: Rat; test: concentration in liver after dosing; conditions: 6.667 h; dosed: Thiodiglycolic Acid; 20 mg/kg; iv; Female; Harlan Sprague Dawley
[22] = system: Rat; test: concentration in thymus after dosing; conditions: 40 min; dosed: Thiodiglycolic Acid; 20 mg/kg; iv; Female; Harlan Sprague Dawley
[23] = system: Rat; test: concentration in liver after dosing; conditions: 6.667 h; dosed: Thiodiglycolic Acid; 20 mg/kg; iv; Female; Harlan Sprague Dawley; remark: listed apart in the source
[24] = system: Rat; test: concentration in heart after dosing; conditions: 1 h; dosed: Thiodiglycolic Acid; 20 mg/kg; iv; Female; Harlan Sprague Dawley
[25] = system: Rat; test: concentration in thymus after dosing; conditions: 40 min; dosed: Thiodiglycolic Acid; 20 mg/kg; iv; Male; Harlan Sprague Dawley
[26] = system: Rat; test: concentration in liver after dosing; conditions: 1 h; dosed: Thiodiglycolic Acid; 20 mg/kg; iv; Female; Harlan Sprague Dawley
[27] = system: Rat; test: concentration in liver after dosing; conditions: 10 min; dosed: Thiodiglycolic Acid; 20 mg/kg; iv; Female; Harlan Sprague Dawley
[28] = system: Rat; test: concentration in liver after dosing; conditions: 6.667 h; dosed: Thiodiglycolic Acid; 20 mg/kg; iv; Female; Harlan Sprague Dawley; remark: listed apart in the source
[29] = system: human; test: concentration in plasma after dosing; negative times count back from the end of exposure; conditions: dosed: trichloroethylene, 100 ppm, inhalation, duration: 4 hr, person
How it was run: (§1)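 Data points giving concentration or amount against time came from published in vivo toxicokinetic studies and from two structured collections. PubMed searching, classifier screening and manual review located the studies. Most points were digitised from plot screenshots using WebPlotDigitizer, the rest were copied from tables, and all keep their reported units.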

[30] = system: human; test: amount in urine after dosing (mg cumulative excretion); conditions: dosed: trichloroethylene, inhalation, duration: 8 hr
How it was run: as §1

Cc1cccc(Nc2cc(Cl)nc(SCC(=O)O)n2)c1C
[1]
Conditions	concentration in plasma [ng/mL]
1 h	513
6 h	169

ClCCOCOCCCl [Bis 2-Chloroethoxy Methane]
Conditions	concentration in heart [ng/g]	concentration in liver [ng/g]	concentration in thymus [ng/g]
[2]	–	2550	–
[3]	13200	–	–
[4]	–	–	6590
[5]	119	–	–
[6]	–	–	3420

OCCC(F)(F)C(F)(F)C(F)(F)C(F)(F)C(F)(F)C(F)(F)C(F)(F)C(F)(F)F [Fluorotelomer alcohol 8+2]
concentration in plasma [ng/mL]
Conditions	0.5 h	3 h	5 min	9 h
[7]	5950	–	–	68
[8]	–	516	22400	–

Conditions	concentration in kidney [ng/g]
[9]	985

CCCCOC(=O)c1ccccc1C(=O)O [Mono-n-butyl phthalate]
Conditions	concentration in plasma [ng/mL]
[10]	16800
[11]	16800
[12]	38500
[13]	21100

O=C(O)C(F)(F)C(F)(F)C(F)(F)C(F)(F)C(F)(F)C(F)(F)C(F)(F)C(F)(F)C(F)(F)F [Perfluorodecanoic acid]
concentration in plasma [ng/mL]
Conditions	12 h	24 h	1200 h	1848 h
[14]	8900	–	1160	–
[15]	–	5580	–	884

Conditions	concentration in kidney [ng/g]
[16]	2910

CCC1(c2ccccc2)C(=O)NC(=O)NC1=O [Phenobarbital]
Conditions	concentration in plasma [ng/mL]
[17]	1940
[18]	3110
[19]	1710
[20]	1000

O=C(O)CSCC(=O)O [Thiodiglycolic Acid]
Conditions	concentration in heart [ng/g]	concentration in liver [ng/g]	concentration in thymus [ng/g]
[21]	–	7630	–
[22]	–	–	3420
[23]	–	7100	–
[24]	1530	–	–
[25]	–	–	3430
[26]	–	62700	–
[27]	–	10200	–
[28]	–	17000	–

O=C(O)C(Cl)Cl [dichloroacetic acid]
Conditions	concentration in plasma [ng/mL]
[29], 0 h	12

[29], during exposure
Conditions	concentration in plasma [ng/mL]
-3 h	6
-2 h	8

O=C(O)C(Cl)(Cl)Cl [trichloroacetic acid]
[30]
Conditions	amount in urine
7.504 h, 97 ppm	6.26
7.706 h, 97 ppm	3.69
10.24 h, 54 ppm	5.68
11.01 h, 54 ppm	9.23
23.46 h, 97 ppm	32.7
23.84 h, 97 ppm	36.5
24.26 h, 54 ppm	25.8
24.54 h, 54 ppm	30.2
47.49 h, 97 ppm	113
47.71 h, 97 ppm	101
48.03 h, 54 ppm	88.6
48.27 h, 54 ppm	72
70.31 h, 97 ppm	166
70.67 h, 97 ppm	141
71.68 h, 54 ppm	124
71.91 h, 54 ppm	110
95.13 h, 97 ppm	201
95.58 h, 54 ppm	177
95.7 h, 97 ppm	168
96.05 h, 54 ppm	145
119.2 h, 97 ppm	224
119.67 h, 97 ppm	190
119.76 h, 54 ppm	194
119.83 h, 54 ppm	164
142.97 h, 97 ppm	249
143.27 h, 97 ppm	206
143.82 h, 54 ppm	178
143.83 h, 54 ppm	217
167.26 h, 97 ppm	260
167.56 h, 97 ppm	217
167.82 h, 54 ppm	232
168.41 h, 54 ppm	188
191.33 h, 54 ppm	199
191.56 h, 97 ppm	269
191.61 h, 54 ppm	245
191.66 h, 97 ppm	224
